Reference: ChEMBL document CHEMBL1817603, “Antibacterial polyketides from the jellyfish-derived fungus Paecilomyces variotii” (2011)
Converted amounts (≈) assume the structure as drawn.

Experiments:
Format in all cases: functional
Vibrio parahaemolyticus = test: Antimicrobial activity against multidrug-resistant Vibrio parahaemolyticus 7001 after 24 hrs by microtiter plate based MIC assay; settings: Vibrio parahaemolyticus, 7001, 24 h
Summary of the method: (§1)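 Broth microdilution MIC in LB broth. Compounds were twofold serially diluted in 0.5% MeOH, and reference antibiotics were diluted from 40 to 0.31 μg/mL per well. The bacterial inoculum was adjusted by turbidity at 600 nm to a 0.5 McFarland standard. Test solution was added at one part to nine parts culture, then incubated at 36 °C for 24 h. The assay was run in triplicate, with vehicle-matched blank growth controls.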

Staphylococcus aureus [1] = test: Antimicrobial activity against methicillin-resistant Staphylococcus aureus 3089 after 24 hrs by microtiter plate based MIC assay; settings: Staphylococcus aureus, 3089, 24 h; summary of the method: as §1
Staphylococcus aureus [2] = test: Antimicrobial activity against Staphylococcus aureus SG 511 after 24 hrs by microtiter plate based MIC assay; settings: SG 511, 24 h; summary of the method: as §1

Structure (SMILES)	MIC (Vibrio parahaemolyticus)	MIC (Staphylococcus aureus [1])	MIC (Staphylococcus aureus [2])
C[C@H]1COc2c(N3CCN(C)CC3)c(F)cc3c(=O)c(C(=O)O)cn1c23.C[C@H]1COc2c(N3CCN(C)CC3)c(F)cc3c(=O)c(C(=O)O)cn1c23.O [LEVOFLOXACIN]	0.156 µg/mL		
CCCCCCCC[C@@H]1OC(=O)c2c(O)cccc21 [PAECILOCIN A]	> 40 µg/mL	> 40 µg/mL	> 40 µg/mL
CCCCCCCC[C@]1(OC)O[C@H](OC)c2c(O)cccc21 [PAECILOCIN B]	> 40 µg/mL	20 µg/mL (≈ 64.8 µM)	5 µg/mL (≈ 16.2 µM)
CCCCCCCC[C@]1(OC)O[C@@H](OC)c2c(O)cccc21 [PAECILOCIN C]	> 40 µg/mL	40 µg/mL (≈ 130 µM)	20 µg/mL (≈ 64.8 µM)
CN(C)[C@@H]1C(O)=C(C(N)=O)C(=O)[C@@]2(O)C(O)=C3C(=O)c4c(O)cccc4[C@@](C)(O)[C@H]3C[C@@H]12 [TETRACYCLINE]			1.25 µg/mL (≈ 2.81 µM)
CN[C@H](CC(C)C)C(=O)N[C@H]1C(=O)N[C@@H](CC(N)=O)C(=O)N[C@H]2C(=O)N[C@H]3C(=O)N[C@H](C(=O)N[C@H](C(=O)O)c4cc(O)cc(O)c4-c4cc3ccc4O)[C@H](O)c3ccc(c(Cl)c3)Oc3cc2cc(c3O[C@@H]2O[C@H](CO)[C@@H](O)[C@H](O)[C@H]2O[C@H]2C[C@](C)(N)[C@H](O)[C@H](C)O2)Oc2ccc(cc2Cl)[C@H]1O [VANCOMYCIN]		0.625 µg/mL (≈ 0.431 µM)	
